Test system: Fibroblast
Experiment: Multiplex assay against human fibroblast
Assay type: toxicity, cell-based
In short: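 Values for tubulin, mitochondrial-mass and membrane-permeability phenotypes are per cents of cells with healthy nuclei. These cells were identified by CellPathfinder machine-learning gating of live cells that had been stained at seeding with Hoechst33342, BioTracker Green Microtubule Cytoskeleton Dye, MitoTracker Red and Annexin V Alexa Fluor 680 and imaged on a CQ1 microscope at 37°C and 5% CO2 after compound addition. The gating first set Hoechst high-intensity objects apart from normal cells, then split normal cells into healthy, pyknosed or fragmented nuclei, and pyknosed cells into mitotic or apoptotic.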

[1] = 12 h, 1 µM, compound concentration 1 uM, replicate 1
[2] = 12 h, 1 µM, compound concentration 1 uM, replicate 2
[3] = 12 h, 10 µM, compound concentration 10 uM, replicate 1
[4] = 12 h, 10 µM, compound concentration 10 uM, replicate 2
[5] = 24 h, 1 µM, compound concentration 1 uM, replicate 1
[6] = 24 h, 1 µM, compound concentration 1 uM, replicate 2
[7] = 24 h, 10 µM, compound concentration 10 uM, replicate 1
[8] = 24 h, 10 µM, compound concentration 10 uM, replicate 2
[9] = 48 h, 1 µM, compound concentration 1 uM, replicate 1
[10] = 48 h, 1 µM, compound concentration 1 uM, replicate 2
[11] = 48 h, 10 µM, compound concentration 10 uM, replicate 1
[12] = 48 h, 10 µM, compound concentration 10 uM, replicate 2

CCN1CCN(Cc2ccc(Nc3ncc(F)c(-c4cc(F)c5nc(C)n(C(C)C)c5c4)n3)nc2)CC1.CS(=O)(=O)O
Population Apoptotic (%) [1]: 75% | Population Fragmented Nuclei (%) [1]: 39% | Population Healthy Nuclei (%) [1]: 40% | Population Hoechst High Intensity Objects (%) [1]: 15% | Population Membrane Permeable-Phenotype (%) [1]: 17% | Population Mitochondria Different-Phenotype (%) [1]: 21% | Population Mitotic Cells (%) [1]: 25% | Population Normal (%) [1]: 84% | Population Pyknosed Nuclei (%) [1]: 20% | Population Tubulin-Different-Phenotype (%) [1]: 57% | Total Cell Count [1]: 187 | Population Apoptotic (%) [2]: 40% | Population Fragmented Nuclei (%) [2]: 17% | Population Healthy Nuclei (%) [2]: 67% | Population Hoechst High Intensity Objects (%) [2]: 6% | Population Membrane Permeable-Phenotype (%) [2]: 8% | Population Mitochondria Different-Phenotype (%) [2]: 91% | Population Mitotic Cells (%) [2]: 60% | Population Normal (%) [2]: 93% | Population Pyknosed Nuclei (%) [2]: 14% | Population Tubulin-Different-Phenotype (%) [2]: 97% | Total Cell Count [2]: 73 | Population Apoptotic (%) [3]: 63% | Population Fragmented Nuclei (%) [3]: 40% | Population Healthy Nuclei (%) [3]: 13% | Population Hoechst High Intensity Objects (%) [3]: 17% | Population Membrane Permeable-Phenotype (%) [3]: 52% | Population Mitochondria Different-Phenotype (%) [3]: 5% | Population Mitotic Cells (%) [3]: 36% | Population Normal (%) [3]: 82% | Population Pyknosed Nuclei (%) [3]: 46% | Population Tubulin-Different-Phenotype (%) [3]: 47% | Total Cell Count [3]: 158 | Population Apoptotic (%) [4]: 83% | Population Fragmented Nuclei (%) [4]: 32% | Population Healthy Nuclei (%) [4]: 22% | Population Hoechst High Intensity Objects (%) [4]: 9% | Population Membrane Permeable-Phenotype (%) [4]: 88% | Population Mitochondria Different-Phenotype (%) [4]: 94% | Population Mitotic Cells (%) [4]: 16% | Population Normal (%) [4]: 90% | Population Pyknosed Nuclei (%) [4]: 45% | Population Tubulin-Different-Phenotype (%) [4]: 100% | Total Cell Count [4]: 88 | Population Apoptotic (%) [5]: 44% | Population Fragmented Nuclei (%) [5]: 39% | Population Healthy Nuclei (%) [5]: 45% | Population Hoechst High Intensity Objects (%) [5]: 21% | Population Membrane Permeable-Phenotype (%) [5]: 15% | Population Mitochondria Different-Phenotype (%) [5]: 8% | Population Mitotic Cells (%) [5]: 55% | Population Normal (%) [5]: 78% | Population Pyknosed Nuclei (%) [5]: 15% | Population Tubulin-Different-Phenotype (%) [5]: 69% | Total Cell Count [5]: 240 | Population Apoptotic (%) [6]: 58% | Population Fragmented Nuclei (%) [6]: 20% | Population Healthy Nuclei (%) [6]: 61% | Population Hoechst High Intensity Objects (%) [6]: 10% | Population Membrane Permeable-Phenotype (%) [6]: 21% | Population Mitochondria Different-Phenotype (%) [6]: 85% | Population Mitotic Cells (%) [6]: 41% | Population Normal (%) [6]: 89% | Population Pyknosed Nuclei (%) [6]: 17% | Population Tubulin-Different-Phenotype (%) [6]: 87% | Total Cell Count [6]: 75 | Population Apoptotic (%) [7]: 80% | Population Fragmented Nuclei (%) [7]: 45% | Population Healthy Nuclei (%) [7]: 16% | Population Hoechst High Intensity Objects (%) [7]: 25% | Population Membrane Permeable-Phenotype (%) [7]: 46% | Population Mitochondria Different-Phenotype (%) [7]: 0% | Population Mitotic Cells (%) [7]: 20% | Population Normal (%) [7]: 74% | Population Pyknosed Nuclei (%) [7]: 38% | Population Tubulin-Different-Phenotype (%) [7]: 53% | Total Cell Count [7]: 122 | Population Apoptotic (%) [8]: 97% | Population Fragmented Nuclei (%) [8]: 27% | Population Healthy Nuclei (%) [8]: 13% | Population Hoechst High Intensity Objects (%) [8]: 20% | Population Membrane Permeable-Phenotype (%) [8]: 100% | Population Mitochondria Different-Phenotype (%) [8]: 87% | Population Mitotic Cells (%) [8]: 2% | Population Normal (%) [8]: 79% | Population Pyknosed Nuclei (%) [8]: 59% | Population Tubulin-Different-Phenotype (%) [8]: 100% | Total Cell Count [8]: 74 | Population Apoptotic (%) [9]: 56% | Population Fragmented Nuclei (%) [9]: 43% | Population Healthy Nuclei (%) [9]: 41% | Population Hoechst High Intensity Objects (%) [9]: 37% | Population Membrane Permeable-Phenotype (%) [9]: 6% | Population Mitochondria Different-Phenotype (%) [9]: 12% | Population Mitotic Cells (%) [9]: 43% | Population Normal (%) [9]: 62% | Population Pyknosed Nuclei (%) [9]: 15% | Population Tubulin-Different-Phenotype (%) [9]: 69% | Total Cell Count [9]: 246 | Population Apoptotic (%) [10]: 75% | Population Fragmented Nuclei (%) [10]: 53% | Population Healthy Nuclei (%) [10]: 43% | Population Hoechst High Intensity Objects (%) [10]: 16% | Population Membrane Permeable-Phenotype (%) [10]: 10% | Population Mitochondria Different-Phenotype (%) [10]: 5% | Population Mitotic Cells (%) [10]: 25% | Population Normal (%) [10]: 83% | Population Pyknosed Nuclei (%) [10]: 2% | Population Tubulin-Different-Phenotype (%) [10]: 61% | Total Cell Count [10]: 199 | Population Apoptotic (%) [11]: 100% | Population Fragmented Nuclei (%) [11]: 69% | Population Healthy Nuclei (%) [11]: 20% | Population Hoechst High Intensity Objects (%) [11]: 33% | Population Membrane Permeable-Phenotype (%) [11]: 41% | Population Mitochondria Different-Phenotype (%) [11]: 5% | Population Mitotic Cells (%) [11]: 0% | Population Normal (%) [11]: 66% | Population Pyknosed Nuclei (%) [11]: 9% | Population Tubulin-Different-Phenotype (%) [11]: 76% | Total Cell Count [11]: 123 | Population Apoptotic (%) [12]: 77% | Population Fragmented Nuclei (%) [12]: 35% | Population Healthy Nuclei (%) [12]: 50% | Population Hoechst High Intensity Objects (%) [12]: 53% | Population Membrane Permeable-Phenotype (%) [12]: 23% | Population Mitochondria Different-Phenotype (%) [12]: 38% | Population Mitotic Cells (%) [12]: 22% | Population Normal (%) [12]: 46% | Population Pyknosed Nuclei (%) [12]: 13% | Population Tubulin-Different-Phenotype (%) [12]: 52% | Total Cell Count [12]: 145

Reference: ChEMBL document CHEMBL4689842, “EUbOPEN Chemogenomics Library wave 1” (2021)
